Only a selection was taken, and hits are over-represented in it overall.
IDH1 mut inh: IDH1 R132H (human) inhibition; hit rate 0.18% among 70,000; inhibition, % at 10 µM; IDH1 R132H reductase, diaphorase/resazurin fluorescence, 60 min; O75874; in the data active = inhibition above about 34%; inconclusive = no clear call, values can overlap the other calls; inactive = below about 11%;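 note: 0% = DMSO and 100% = no enzyme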
Target sequence (O75874 whole entry R132H): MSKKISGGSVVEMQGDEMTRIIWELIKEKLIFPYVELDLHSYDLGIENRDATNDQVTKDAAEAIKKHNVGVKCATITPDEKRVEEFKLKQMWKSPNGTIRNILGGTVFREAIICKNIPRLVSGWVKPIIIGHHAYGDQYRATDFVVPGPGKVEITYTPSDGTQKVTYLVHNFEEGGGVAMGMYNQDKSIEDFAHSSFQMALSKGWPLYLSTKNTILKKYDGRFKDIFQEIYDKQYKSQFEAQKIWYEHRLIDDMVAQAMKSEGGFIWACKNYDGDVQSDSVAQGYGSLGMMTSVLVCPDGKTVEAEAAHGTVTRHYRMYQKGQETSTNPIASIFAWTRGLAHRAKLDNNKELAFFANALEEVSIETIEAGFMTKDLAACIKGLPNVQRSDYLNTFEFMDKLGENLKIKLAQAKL
KDM4C inh: KDM4C (human) demethylase inhibition. Q9H3R0. GST-KDM4C 2-372, H3K9me3 peptide, LANCE TR-FRET. inhibition, % at 12.5 µM. hit rate 0.15% among 96,000;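 active = mean replicate inhibition above about 25%, with at least 55% of replicates also reaching it, limit read from the data, passing the limit was not always enough; inconclusive = only one of those two conditions met; inactive = neither condition met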
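Material: N-terminal GST-fused human GASC-1 (KDM4C) fragment, residues 2-372. Input: 10 nM enzyme. Incubation: enzyme reaction 30 min, then detection 60 min, both room temperature. Doses: one test concentration per compound. Read-out basis: inhibition from TR-FRET ratio decrease. Detection: LANCE TR-FRET, excitation 340 nm, emissions 618 and 671 nm.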
T cruzi growth-1: T. cruzi proliferation inhibition. hit rate 5.9% among 77,000. T. cruzi beta-gal in NIH3T3, GalScreen luminescence, 90 h. inhibition, % at 8.34 µM;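 active = mean inhibition above about 93%, with at least 55% of replicates each passing it, limit read from the data, passing the limit was not always enough; inconclusive = only one of those two conditions holds; inactive = neither condition holds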
T cruzi growth-2: blocks T. cruzi growth in NIH3T3 host cells; T. cruzi beta-gal in NIH3T3, GalScreen luminescence, 90 h; inhibition, % at 8.35 µM; AID 651739; shares compounds with T cruzi growth-1; hit rate 72% among 5,600;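 active = mean replicate inhibition above about 95% and at least 55% of replicates individually reaching it, limit read from the data; inconclusive = only one of the two criteria is met; inactive = neither criterion is met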
T cruzi growth-3: inhibitors of T. cruzi proliferation | shares compounds with T cruzi growth-1 | T. cruzi beta-gal in NIH3T3, GalScreen luminescence, 90 h | inhibition, % at 2.09 µM | hit rate 21% among 5,600 | AID 651740;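 active = mean inhibition above about 95%, with at least 55% of replicates also reaching it, limit read from the data; inconclusive = meets just one of the two conditions; inactive = meets neither condition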;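 note: plate controls were neutral control median for no effect and positive control median for full effect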
NIH3T3 tox: cytotoxicity in mouse NIH/3T3 fibroblasts; cytotoxicity (signal decrease), % at 8.35 µM; shares compounds with T cruzi growth-1; NIH/3T3 viability, CellTiter-Glo ATP luminescence, 90 h; hit rate 14% among 5,600;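 active = mean signal decrease across replicates above about 35% based on untreated-well scatter, with enough replicates individually passing, limit read from the data; inconclusive = no rule stated though some were filed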;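 note: 0% = median of neutral control wells and 100% = median of positive control wells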
3T3 cytotox 2: NIH/3T3 (mouse) viability loss; shares compounds with T cruzi growth-1; NIH/3T3 viability, CellTiter-Glo ATP luminescence, 90 h; inhibition, % at 24.9 µM; hit rate 56% among 5,600; AID 651744;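 active = mean loss of cell viability signal at or above a set limit, and enough replicates individually reaching it; inconclusive = meets only the mean limit or only the replicate share; inactive = meets neither condition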;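 note: 0% = median of neutral control wells and 100% = median of positive control wells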
Numbers without * were called inactive; ? = inconclusive; . = no result given.

SMILES	IDH1 mut inh	KDM4C inh	T cruzi growth-1	T cruzi growth-2	T cruzi growth-3	NIH3T3 tox	3T3 cytotox 2
CC(C)C#Cc1ccc2c(c1)O[C@H](CN(C)C(=O)CC1CC1)[C@H](C)CN([C@H](C)CO)S2(=O)=O	0	-1	69	.	.	.	.
C[C@H](CO)N1C[C@H](C)[C@H](CN(C)C(=O)c2ccncc2)Oc2cc(C#CC3CC3)ccc2S1(=O)=O	6	1	103*	92	74	0	28*
COC(=O)c1ccccc1NC(=O)c1ccc(N(C)S(=O)(=O)c2ccc(OC)c(OC)c2)cc1	0	.	.	.	.	.	.
C[C@@H]1CCCCO[C@@H](CN(C)C(=O)Nc2ccccc2)[C@H](C)CN([C@H](C)CO)C(=O)c2cc(NC(=O)Cc3ccccc3)ccc2O1	2	0	67	.	.	.	.
C[C@H]1CN([C@@H](C)CO)C(=O)c2cc(/C=C/c3ccccc3)cnc2O[C@@H]1CN(C)Cc1ccccc1F	0	-1	112*	111*	79	7	105*
O=C(Nc1cccc(Cl)c1)N[C@H]1CC[C@@H](CCn2cc(Cc3ccccc3)nn2)O[C@@H]1CO	0	0	-75	.	.	.	.
COc1ccc(NC(=O)N(C)C[C@H]2Oc3cc(-c4cccc(C(=O)N(C)C)c4)ccc3S(=O)(=O)N([C@H](C)CO)C[C@H]2C)cc1	0	4	.	.	.	.	.
C[C@@H]1CN([C@@H](C)CO)S(=O)(=O)c2ccc(C3=CCCC3)cc2O[C@H]1CN(C)S(=O)(=O)c1ccc(F)cc1	0	-1	116*	97*	99*	27	27*
C[C@@H]1CN([C@@H](C)CO)C(=O)Cc2cc(NC(=O)C3CCCCC3)ccc2O[C@@H]1CN(C)CC1CC1	0	0	97*	21	10	3	7
COc1cccc(S(=O)(=O)N2CC[C@@H]3[C@H]2c2cc(C#Cc4cccnc4)ccc2N[C@@H]3CO)c1	.	-1	?	107*	86	14	43*
C=C1CCC2[C@](C)(CCC[C@]2(C)C(=O)O)[C@H]1CC/C(C)=C/C(=O)O (some centres not stated)	0	.	.	.	.	.	.
C[C@H]1CN([C@@H](C)CO)S(=O)(=O)c2ccc(-c3ccccc3)cc2O[C@@H]1CN(C)C(=O)Nc1ccccc1F	0	1	-40	.	.	.	.
CCc1ccccc1NC(=O)CSc1c(C)n[nH]c1C	0	.	.	.	.	.	.
O=C(c1cnccn1)N1CC[C@@H]2[C@@H](CO)Nc3ccc(-c4cccc(F)c4)cc3[C@@H]21	.	-4	85	.	.	.	.
COc1ccc(S(=O)(=O)N(C)C[C@H]2Oc3cc(C4=CCCC4)ccc3S(=O)(=O)N([C@H](C)CO)C[C@H]2C)cc1	0	4	122*	103*	61	22	57*
CO[C@H]1CN(C)C(=O)c2ccc(NC(=O)C3CC3)cc2OC[C@H](C)N(C(C)=O)C[C@H]1C	0	9	11	.	.	.	.
O=C(NC[C@@H]1[C@@H](c2ccccc2)[C@@H](CO)N1C(=O)Cc1cccnc1)C1CC1	.	1	100*	-35	-65	-15	-8
Cc1ccccc1-c1ccc([C@H]2[C@@H](CO)N3CCCCN(C(=O)Nc4ccccc4)C[C@H]23)cc1	.	-2	34	.	.	.	.
Cc1cc2ccccc2n2c(SCC(=O)NCc3ccco3)nnc12	-1	.	.	.	.	.	.
C[C@@H]1CCCCO[C@@H](CN(C)Cc2ccncc2)[C@H](C)CN([C@@H](C)CO)C(=O)c2cc(NC(=O)Cc3ccccc3)ccc2O1	.	1	59	.	.	.	.
COc1cccc(NC(=O)N(C)C[C@H]2Oc3ncc(C#Cc4ccc(F)cc4)cc3C(=O)N([C@H](C)CO)C[C@@H]2C)c1	-1	-2	80	.	.	.	.
Cc1ccccc1-c1ccc([C@@H]2[C@@H](CO)N3CCCCN(C(=O)c4cccnc4)C[C@H]23)cc1	.	0	34	.	.	.	.
C[C@@H]1CN([C@@H](C)CO)C(=O)c2cc(NS(=O)(=O)c3ccccc3)ccc2O[C@@H](C)CCCCO[C@@H]1CN(C)S(=O)(=O)c1ccc(F)cc1	1	0	54	.	.	.	.
Cc1noc(C)c1S(=O)(=O)N(C)C[C@@H]1OCCCC[C@@H](C)Oc2ccc(NC(=O)Nc3cccc4ccccc34)cc2C(=O)N([C@H](C)CO)C[C@H]1C	1	-9	109*	110*	100*	-7	?
Cc1ccc(S(=O)(=O)NC(C(=O)Oc2cc3oc(=O)cc(-c4ccccc4)c3cc2Cl)C(C)C)cc1 (configuration not stated)	0	.	.	.	.	.	.
CC(C)C#Cc1ccc2c(c1)O[C@@H](CN(C)Cc1cccnc1)[C@H](C)CN([C@H](C)CO)S2(=O)=O	.	1	100*	99*	92	40*	106*
